According to ChEMBL document CHEMBL1932966, “Pyrrolo- and pyrazolo-[3,4-e][1,2,4]triazolo[1,5-c]pyrimidines as adenosine receptor antagonists” (Bioorg Med Chem, 2012):

Legend:
Adenosine receptor A1 = biological target: T1, Adenosine receptor A1 (Homo sapiens, UniProt P30542); assay: Displacement of [3H]-DPCPX from human adenosine A1 receptor expressed in CHO cells after 120 mins by liquid scintillation counting; type: cell-based
T1 sequence (P30542 whole entry): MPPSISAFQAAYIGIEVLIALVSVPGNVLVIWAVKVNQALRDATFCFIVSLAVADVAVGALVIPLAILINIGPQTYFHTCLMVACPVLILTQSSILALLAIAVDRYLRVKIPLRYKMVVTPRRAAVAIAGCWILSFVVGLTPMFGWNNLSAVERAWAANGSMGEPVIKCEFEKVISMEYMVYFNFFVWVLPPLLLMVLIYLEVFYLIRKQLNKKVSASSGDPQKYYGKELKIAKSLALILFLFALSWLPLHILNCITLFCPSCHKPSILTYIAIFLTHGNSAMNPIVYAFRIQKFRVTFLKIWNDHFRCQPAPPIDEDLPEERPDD

Adenosine receptor A2a [1] = biological target: T2, Adenosine receptor A2a (Homo sapiens, UniProt P29274); assay: Displacement of [3H]-ZM 241385 from human adenosine A2A receptor expressed in CHO cells after 60 mins by liquid scintillation counting; type: cell-based
T2 sequence (P29274 whole entry): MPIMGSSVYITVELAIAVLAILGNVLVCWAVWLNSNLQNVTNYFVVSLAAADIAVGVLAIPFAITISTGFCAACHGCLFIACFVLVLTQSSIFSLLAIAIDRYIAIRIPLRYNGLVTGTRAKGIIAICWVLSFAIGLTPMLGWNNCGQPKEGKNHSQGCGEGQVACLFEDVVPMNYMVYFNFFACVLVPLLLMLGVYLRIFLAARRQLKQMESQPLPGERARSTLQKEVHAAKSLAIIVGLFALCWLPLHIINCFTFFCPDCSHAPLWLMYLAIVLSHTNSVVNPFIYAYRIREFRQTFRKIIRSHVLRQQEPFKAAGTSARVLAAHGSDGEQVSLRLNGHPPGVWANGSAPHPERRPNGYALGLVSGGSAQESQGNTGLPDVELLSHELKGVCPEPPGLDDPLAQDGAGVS

Adenosine receptor A3 [2] = biological target: T3, Adenosine receptor A3 (Homo sapiens, UniProt P0DMS8); assay: Displacement of [3H]-MRE-3008-F20 from human adenosine A3 receptor expressed in CHO cells after 120 mins by liquid scintillation counting; type: cell-based
T3 sequence (P0DMS8 whole entry): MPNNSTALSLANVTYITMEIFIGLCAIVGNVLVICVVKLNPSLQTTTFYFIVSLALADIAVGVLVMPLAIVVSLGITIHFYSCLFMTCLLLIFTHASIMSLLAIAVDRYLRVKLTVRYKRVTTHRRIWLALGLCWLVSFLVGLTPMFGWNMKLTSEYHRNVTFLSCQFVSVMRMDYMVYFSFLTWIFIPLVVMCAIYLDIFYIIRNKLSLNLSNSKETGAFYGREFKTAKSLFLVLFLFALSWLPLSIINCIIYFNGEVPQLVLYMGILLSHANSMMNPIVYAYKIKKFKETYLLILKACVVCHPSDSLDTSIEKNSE

Adenosine receptor A2b [3] = biological target: T4, Adenosine receptor A2b (Homo sapiens, UniProt P29275); type: functional, cell-based, CHO
T4 sequence (P29275 whole entry): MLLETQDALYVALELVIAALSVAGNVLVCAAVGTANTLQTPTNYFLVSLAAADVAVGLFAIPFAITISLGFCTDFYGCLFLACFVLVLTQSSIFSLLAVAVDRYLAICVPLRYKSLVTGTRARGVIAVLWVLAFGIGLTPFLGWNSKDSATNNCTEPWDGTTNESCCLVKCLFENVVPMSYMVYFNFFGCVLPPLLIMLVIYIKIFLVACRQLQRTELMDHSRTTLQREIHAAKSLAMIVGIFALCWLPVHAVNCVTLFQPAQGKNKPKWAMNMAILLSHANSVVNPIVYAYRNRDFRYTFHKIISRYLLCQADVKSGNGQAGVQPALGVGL

[4] = biological target: T5, Adenosine receptor A1 (Homo sapiens) (UniProt P30542); assay: Displacement of [3H]-DPCPX from human adenosine A1 receptor expressed in CHO cells at 1 uM after 120 mins by liquid scintillation counting; type: cell-based
T5 sequence (whole entry): T1 sequence (P30542 whole entry)
How it was run: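 Percent inhibition at a single concentration of 1 nM [3H]DPCPX binding to hA1-CHO membranes in 50 mM Tris HCl, pH 7.4. Membranes were pretreated with 2 IU/mL adenosine deaminase for 30 min at 37 °C. Incubation was 120 min at 25 °C, and bound label was separated by GF/B glass-fibre filtration.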

Adenosine receptor A2a [5] = biological target: T2, Adenosine receptor A2a; assay: Displacement of [3H]-ZM 241385 from human adenosine A2A receptor expressed in CHO cells at 1 uM after 60 mins by liquid scintillation counting; type: cell-based
[6] = biological target: T6, Adenosine receptor A3 (Homo sapiens) (UniProt P0DMS8); assay: Displacement of [3H]-MRE-3008-F20 from human adenosine A3 receptor expressed in CHO cells at 1 uM after 120 mins by liquid scintillation counting; type: cell-based
T6 sequence (whole entry): T3 sequence (P0DMS8 whole entry)
How it was run: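 Membranes from hA3-CHO cells in 50 mM Tris HCl, 10 mM MgCl2, 1 mM EDTA, pH 7.4, pretreated with adenosine deaminase (2 IU/mL, 30 min, 37 °C). Incubation 120 min at 4 °C. Non-specific binding with unlabelled MRE3008F20. GF/B filtration.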

[7] = biological target: Adenosine receptor A2B (Homo sapiens) (UniProt P29275); settings: CHO, at 1 µM
Adenosine receptor A3 [8] = biological target: T3, Adenosine receptor A3; assay: Antagonist activity at human adenosine A3 receptor expressed in forskolin-stimulated CHO cells assessed as inhibition of Cl-IB-MECA-induced cAMP production by competition protein binding assay; type: functional, cell-based
How it was run: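 CHO cells stably expressing human A3 receptor were harvested with dilute trypsin and preincubated for 10 min at 37 °C in pH 7.4 buffer with 2 IU/mL adenosine deaminase and the phosphodiesterase inhibitor Ro 20-1724. Antagonism of 100 nM Cl-IB-MECA was run with forskolin present. The reaction was stopped with cold 6% TCA and extracted with ether. cAMP was read against [3H]cAMP and bovine adrenal binding protein. IC50 came from sigmoid fitting.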

Adenosine receptor A2b [9] = biological target: T4, Adenosine receptor A2b; assay: biochemical

| Ki (Adenosine receptor A1) | Ki (Adenosine receptor A2a [1]) | Ki (Adenosine receptor A3 [2]) | IC50 (Adenosine receptor A2b [3]) | inhibition [4] | inhibition (Adenosine receptor A2a [5]) | inhibition [6] | inhibition [7] | IC50 (Adenosine receptor A3 [8]) | Ki (Adenosine receptor A2b [9]) | SMILES |
| --- | --- | --- | --- | --- | --- | --- | --- | --- | --- | --- |
| 0.033 µM | 0.042 µM | 0.603 µM | 0.319 µM |  |  |  |  |  |  | Nc1nc2cnn(CCc3ccccc3)c2c2nc(-c3ccco3)nn12 |
| 0.0071 µM | 0.011 µM | 0.526 µM | 0.032 µM |  |  |  |  |  |  | Nc1nc2cn(CCCc3ccccc3)nc2c2nc(-c3ccco3)nn12 |
| > 1 µM | > 1 µM | > 1 µM | > 1 µM | 38% | 32% | 25% | 32% |  |  | COc1ccc(NC(=O)Nc2nc3cnn(CCCc4ccccc4)c3c3nc(-c4ccco4)nn23)cc1 |
| > 1 µM | > 1 µM | > 1 µM | > 1 µM | 5% | 2% | 1% | 2% |  |  | CN1CCN(c2nc3cnn(C)c3c3nc(-c4ccco4)nn23)CC1 |
| 0.012 µM | 0.119 µM | 0.507 µM | 0.915 µM |  |  |  |  |  |  | Cn1ncc2nc(NC3CCCCC3)n3nc(-c4ccco4)nc3c21 |
| 0.8 µM | 0.5 µM | 0.015 µM | 0.838 µM |  |  |  |  | 0.075 µM |  | COc1ccc(NC(=O)Nc2nc3cn(C)cc3c3nc(-c4ccco4)nn23)cc1 |
| 0.085 µM | 0.122 µM | 0.802 µM | 0.595 µM |  |  |  |  |  |  | Nc1nc2cnn(CCCc3ccccc3)c2c2nc(-c3ccco3)nn12 |
| 0.923 µM | 0.222 µM | 0.11 µM | 0.58 µM |  |  |  |  |  |  | COc1ccc(NC(=O)Nc2nc3cn(C)nc3c3nc(-c4ccco4)nn23)cc1 |
| 0.0049 µM | 0.0092 µM | 0.315 µM | 0.027 µM |  |  |  |  |  |  | Nc1nc2cn(CCc3ccccc3)nc2c2nc(-c3ccco3)nn12 |
| 0.035 µM | 0.03 µM | 0.055 µM | 0.09 µM |  |  |  |  |  |  | CCCn1cc2nc(N)n3nc(-c4ccco4)nc3c2c1 |
| 0.24 µM | 0.208 µM | 0.05 µM | 0.863 µM |  |  |  |  | 0.25 µM |  | CCCn1cc2nc(NC(=O)Nc3ccc(OC)cc3)n3nc(-c4ccco4)nc3c2n1 |
| 0.022 µM | 0.017 µM | 0.432 µM | 0.045 µM |  |  |  |  |  |  | CCCn1cc2nc(N)n3nc(-c4ccco4)nc3c2n1 |
| 0.524 µM | 0.626 µM | 0.208 µM | 0.772 µM |  |  |  |  |  |  | COc1ccc(NC(=O)Nc2nc3cnn(CCc4ccccc4)c3c3nc(-c4ccco4)nn23)cc1 |
| 0.014 µM | 0.012 µM | 0.083 µM | 0.04 µM |  |  |  |  | 0.5 µM |  | CCCn1ncc2nc(N)n3nc(-c4ccco4)nc3c21 |
| 0.0043 µM | 0.0039 µM | 0.124 µM | 0.046 µM |  |  |  |  |  |  | Nc1nc2cn(CCc3ccccc3)cc2c2nc(-c3ccco3)nn12 |
| 0.178 µM | 0.148 µM | 0.012 µM | 0.74 µM |  |  |  |  |  |  | COc1ccc(NC(=O)Nc2nc3cn(CCc4ccccc4)cc3c3nc(-c4ccco4)nn23)cc1 |

| Ki (Adenosine receptor A1) | Ki (Adenosine receptor A2a [1]) | Ki (Adenosine receptor A3 [2]) | IC50 (Adenosine receptor A2b [3]) | inhibition [4] | inhibition (Adenosine receptor A2a [5]) | inhibition [6] | inhibition [7] | IC50 (Adenosine receptor A3 [8]) | Ki (Adenosine receptor A2b [9]) | SMILES |
| --- | --- | --- | --- | --- | --- | --- | --- | --- | --- | --- |
| 0.01 µM | 0.0036 µM | 0.749 µM | 0.031 µM |  |  |  |  |  |  | Cn1ncc2nc(N)n3nc(-c4ccco4)nc3c21 |
| 0.03 µM | 0.0081 µM | 0.125 µM | 0.033 µM |  |  |  |  |  |  | Cn1cc2nc(N)n3nc(-c4ccco4)nc3c2n1 |
| > 1 µM | > 1 µM | 0.815 µM | > 1 µM | 35% | 31% |  | 31% |  |  | COc1ccc(NC(=O)Nc2nc3cn(CCCc4ccccc4)nc3c3nc(-c4ccco4)nn23)cc1 |
|  |  | > 10 µM |  |  |  |  |  |  |  | Nc1nc2c(cnn2CCc2ccccc2)c2nc(-c3ccco3)nn12 [SCH-58261] |
| 0.1 µM | 0.02 µM | 0.05 µM | 0.042 µM |  |  |  |  |  |  | Cn1cc2nc(N)n3nc(-c4ccco4)nc3c2c1 |
| > 1 µM | > 1 µM | > 1 µM | > 1 µM | 6% | 4% | 1% | 4% |  |  | Cn1ncc2nc(N3CCOCC3)n3nc(-c4ccco4)nc3c21 |
| 0.743 µM | 0.2 µM | 0.01 µM | 0.906 µM |  |  |  |  | 0.05 µM |  | CCCn1cc2nc(NC(=O)Nc3ccc(OC)cc3)n3nc(-c4ccco4)nc3c2c1 |
| 0.753 µM | 0.672 µM | 0.314 µM | 0.548 µM |  |  |  |  |  |  | COc1ccc(NC(=O)Nc2nc3cn(CCc4ccccc4)nc3c3nc(-c4ccco4)nn23)cc1 |
| 0.061 µM | 0.02 µM | 0.161 µM | 0.032 µM |  |  |  |  |  |  | CCCn1ncc2nc(NC(=O)Nc3ccc(OC)cc3)n3nc(-c4ccco4)nc3c21 |
| 0.129 µM | 0.068 µM | 0.061 µM | 0.122 µM |  |  |  |  |  |  | COc1ccc(NC(=O)Nc2nc3cnn(C)c3c3nc(-c4ccco4)nn23)cc1 |
| > 1 µM | > 1 µM | > 1 µM | > 1 µM | 8% | 9% | 1% | 5% |  |  | Cn1ncc2nc(N3CCN(c4ccccc4)CC3)n3nc(-c4ccco4)nc3c21 |
| 0.21 µM | 0.13 µM | 0.013 µM | > 1 µM |  |  |  | 12% |  |  | COc1ccc(NC(=O)Nc2nc3cn(CCCc4ccccc4)cc3c3nc(-c4ccco4)nn23)cc1 |
| 0.018 µM | 0.05 µM | 0.241 µM | 0.251 µM |  |  |  |  |  |  | Nc1nc2cn(CCCc3ccccc3)cc2c2nc(-c3ccco3)nn12 |
| 0.355 µM | > 1 µM | 0.111 µM | > 1 µM |  | 13% |  | 8% |  |  | Cn1cc2nc(NC(=O)Nc3ccncc3)n3nc(-c4ccco4)nc3c2c1 |
|  |  | > 10 µM |  |  |  |  |  |  | > 10 µM | Nc1nc2c(cnn2CCCc2ccccc2)c2nc(-c3ccco3)nn12 [SCH-63390] |
